Series [1] addresses T1, Peroxisome proliferator-activated receptor alpha (Homo sapiens) (UniProt Q07869).
T1 sequence (whole entry): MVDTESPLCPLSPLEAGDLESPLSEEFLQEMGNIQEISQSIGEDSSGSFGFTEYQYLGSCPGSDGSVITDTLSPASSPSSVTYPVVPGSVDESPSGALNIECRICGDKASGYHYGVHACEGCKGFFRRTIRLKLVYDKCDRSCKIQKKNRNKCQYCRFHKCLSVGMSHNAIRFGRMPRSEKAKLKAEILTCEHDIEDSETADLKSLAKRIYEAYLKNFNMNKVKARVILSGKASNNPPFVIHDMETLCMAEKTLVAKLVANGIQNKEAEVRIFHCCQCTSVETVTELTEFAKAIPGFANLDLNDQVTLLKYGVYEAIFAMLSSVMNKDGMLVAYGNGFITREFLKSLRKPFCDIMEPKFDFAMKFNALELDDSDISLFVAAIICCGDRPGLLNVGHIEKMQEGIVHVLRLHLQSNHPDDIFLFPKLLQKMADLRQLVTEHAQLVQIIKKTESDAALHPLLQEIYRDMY
Kind of series: Agonist activity at PPARalpha in human HepG2 cells assessed as increase in CPT1 mRNA level at 1 uM after 24 hrs by RT-PCR method. In kind it is cell-based. The essentials:
(§1)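 Serum-free HepG2 exposed 24 h to 1 μM test agent (Wy-14,643 reference at 50 μM). RNA extracted from 1x10⁶ cells; TaqMan real-time RT-PCR for CAC, CPT1 or PPARα, normalized to β-actin. Mean ± SD of three independent duplicate experiments; one-way ANOVA with Bonferroni test.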

Series [2] deals with T2, Peroxisome proliferator-activated receptor alpha (Homo sapiens, UniProt Q07869).
T2 sequence (Q07869 whole entry): T1 sequence (whole entry)
The series can be described thus: Binding affinity to PPARalpha (unknown origin) assessed as thermodynamic dissociation constant by SPR assay. As to conditions: read-out: Kd. A general note: In SPR one partner is held on a chip, and binding of the other changes the refractive index at the surface.

Series [3] deals with T1, Peroxisome proliferator-activated receptor alpha (Homo sapiens). Kind of series: Agonist activity at PPARalpha assessed as induction of positive regulatory loop based receptor transcriptional activation by measuring upregulation of PPARalpha protein expression level in human HepG2 cells at 1 uM after 48 hrs by Western blot method. The class given is cell-based. In outline:
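HepG2 serum-depleted 24 h, then treated 48 h with 1 μM compound (Wy-14,643 at 50 μM as reference). Nitrocellulose immunoblots probed for CAC, CPT1 or PPARα with β-actin loading control, chemiluminescent detection; band densitometry expressed as fold change versus untreated cells; three independent experiments.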
Background: Immunoblotting shows a protein as a band on a membrane.

For series [4] the target is unchanged. The series can be described thus: Agonist activity at PPARalpha assessed as induction of positive regulatory loop based receptor transcriptional activation by measuring upregulation of PPARalpha mRNA level in human HepG2 cells at 1 uM after 24 hrs by RT-PCR method. In kind it is cell-based. In outline: as §1
The target is the same in series [5]. The series can be described thus: Agonist activity at PPARalpha in human HepG2 cells assessed as increase in CAC mRNA level at 1 uM after 24 hrs by RT-PCR method. The class given is cell-based. In outline:
as §1

For series [6], the target named is T3, Peroxisome proliferator-activated receptor gamma (Homo sapiens) (UniProt P37231).
T3 sequence (whole entry): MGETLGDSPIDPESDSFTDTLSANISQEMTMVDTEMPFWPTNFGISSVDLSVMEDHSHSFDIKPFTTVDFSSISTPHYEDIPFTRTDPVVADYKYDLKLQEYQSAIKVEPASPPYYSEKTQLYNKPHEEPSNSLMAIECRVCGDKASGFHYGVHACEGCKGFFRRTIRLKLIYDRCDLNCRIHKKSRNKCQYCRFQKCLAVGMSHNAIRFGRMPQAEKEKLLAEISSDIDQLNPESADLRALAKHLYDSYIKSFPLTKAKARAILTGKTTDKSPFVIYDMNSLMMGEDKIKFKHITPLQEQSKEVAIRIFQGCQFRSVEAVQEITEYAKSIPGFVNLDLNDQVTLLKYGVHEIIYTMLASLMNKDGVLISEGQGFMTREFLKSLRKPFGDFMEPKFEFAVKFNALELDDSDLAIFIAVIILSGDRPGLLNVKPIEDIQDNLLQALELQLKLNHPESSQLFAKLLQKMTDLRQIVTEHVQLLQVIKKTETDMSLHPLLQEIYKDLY
The series can be described thus: Agonist activity at PPARgamma in human HT-29 cells assessed as upregulation of p21waf1/cip1 protein expression at 10 uM after 48 hrs by Western blot method. The class given is cell-based. The essentials:
(§2)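 HT-29 or HEK293T cells in DMEM/10% FBS treated 48 h with 10 μM compound (DMSO vehicle, final below 0.1%). RIPA lysates (with protease inhibitors), 80 μg protein per lane immunoblotted for p21waf1/cip1 with β-actin loading control; densitometric p21/β-actin ratio, mean ± SD of at least three independent experiments.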

For series [7], the target named is T3, Peroxisome proliferator-activated receptor gamma (Homo sapiens). Kind of series: Agonist activity at PPARgamma in human HT-29 cells harboring APC mutant assessed as inhibition of Wnt/beta-catenin signaling pathway by measuring decrease in c-Myc level at 10 uM treated for 24 hrs by Western blot method. In kind it is cell-based. In outline: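 RIPA lysates, 80 μg protein immunoblotted for c-Myc with β-actin loading control; c-Myc/β-actin densitometry, mean ± SD of at least three independent experiments.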

For a further series, the system named is HEK-293T. Kind of series: Effect on p21waf1/cip1 protein expression in HEK293T cells at 10 uM after 48 hrs by Western blot method. As to conditions: human. In kind it is cell-based. In outline: as §2
Series [8] concerns the target T4, Peroxisome proliferator-activated receptor delta (Homo sapiens, UniProt Q03181).
T4 sequence (Q03181 whole entry): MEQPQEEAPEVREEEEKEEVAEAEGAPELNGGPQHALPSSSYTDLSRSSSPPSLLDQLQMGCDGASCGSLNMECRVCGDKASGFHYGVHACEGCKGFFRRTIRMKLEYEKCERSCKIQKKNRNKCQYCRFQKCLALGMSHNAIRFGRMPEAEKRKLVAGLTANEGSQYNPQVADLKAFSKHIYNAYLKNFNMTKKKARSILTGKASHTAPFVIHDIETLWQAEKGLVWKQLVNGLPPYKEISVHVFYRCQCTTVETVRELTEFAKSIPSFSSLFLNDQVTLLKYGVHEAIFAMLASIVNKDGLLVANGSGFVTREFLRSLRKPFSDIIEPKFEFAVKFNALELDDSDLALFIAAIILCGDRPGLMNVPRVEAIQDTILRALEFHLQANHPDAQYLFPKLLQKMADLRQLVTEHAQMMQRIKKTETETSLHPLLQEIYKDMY
The series can be described thus: Binding affinity to PPARdelta (unknown origin) assessed as thermodynamic dissociation constant by SPR assay.

Series [9] deals with T2, Peroxisome proliferator-activated receptor alpha. The series can be described thus: Binding affinity to PPARalpha (unknown origin) assessed as kinetic dissociation constant by SPR assay.

Each structure is given as a SMILES string. Active and inactive are the calls of the source. The rule behind the calls is not given here.

As to `C[C@H](Oc1ccc(Cc2ccc(OCc3coc(-c4ccccc4)n3)cc2)cc1)C(=O)O`, the outcome in series [1], in [3], in [4], in series [5], in series [6] and in series [7] was Active. For the same compound, the Kd in [2] is 0.75 nM; in series [8], “Not Active”; in [9] it was 0.016 s⁻¹. In the series on HEK-293T, the Activity entry is recorded as “Non-Toxic”.
`C[C@@H](Oc1ccc(Cc2ccc(OCc3coc(-c4ccccc4)n3)cc2)cc1)C(=O)O`: the result in series [1], in [3], in series [4], in [5], in [6] and in series [7] was Active. In addition, the Kd was 0.86 nM in [2], “Not Active” in series [8] and 0.025 s⁻¹ in [9]. Besides, the Activity entry in the series with HEK-293T is on record as “Non-Toxic”.

For the origin of these results see ChEMBL document CHEMBL4007396, “New diphenylmethane derivatives as peroxisome proliferator-activated receptor alpha/gamma dual agonists endowed with anti-proliferative effects and mitochondrial activity” (Eur J Med Chem, 2017).
